The record followed here is ChEMBL document CHEMBL3616472, “Design, synthesis and structure-activity relationship studies of novel phenoxyacetamide-based free fatty acid receptor 1 agonists for the treatment of type 2 diabetes” (Bioorg Med Chem, 2015).

As a reminder, the logD is lipophilicity at a set pH, counting ionised and neutral species. A higher logD goes with a more lipophilic compound. As a reminder, the EC50 is the concentration at which the effect is half-maximal.

Series [1] concerns the target T1, Free fatty acid receptor 1 (Homo sapiens, UniProt O14842). Briefly: Agonist activity at human FFA1 expressed in CHO cells assessed as induction of receptor activation by measuring Ca2+influx at 300 nM incubated for by FLIPR method. The class given is functional, cell-based. Put shortly: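 CHO cells stably expressing human FFA1, seeded 15 K cells/well and grown 16 h at 37 °C. Response normalised as (A−B)/(C−B)×100 between vehicle (B) and 10 µM γ-linolenic acid (C).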

The target of series [2] is T1, Free fatty acid receptor 1. In words: Agonist activity at human FFA1 expressed in CHO cells assessed as induction of receptor activation by measuring Ca2+influx at 100 nM incubated for by FLIPR method. The class given is functional, cell-based. Put shortly: (§1)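 CHO cells stably expressing human FFA1 (NM_005303), seeded 15 K cells/well, grown 16 h at 37 °C in 5% CO2. Compounds added and Ca2+ flux read on FLIPR Tetra. Activity expressed as (A−B)/(C−B)×100, with C from 10 µM γ-linolenic acid and B from vehicle. Single-concentration data are means of three independent experiments; EC50 values are means of three determinations.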

Series [3] in a line: Lipophilicity, logD of the compound at pH 7.4 by shake flask method. Conditions: buffer. The class given is physicochemical. The gist of the method: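 Shake-flask method with 1-octanol and buffer at pH 7.4, shaken at 700 rpm for 24 h, then left 1 h to separate. Octanol phase diluted ×10; both phases analysed by HPLC at 254 nm in duplicate. logD taken as the octanol/buffer peak-area ratio, corrected using two calibration points per compound per solvent. Three independent experiments.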

For series [4], the target named is T1, Free fatty acid receptor 1. Briefly: Agonist activity at human FFA1 expressed in CHO cells assessed as induction of receptor activation by measuring Ca2+influx incubated for by FLIPR method. The format is functional, cell-based. Put shortly:
as §1

For series [5], the system named is Mus musculus. In words: Hypoglycemic activity in normal ICR mouse assessed as reduction in blood glucose level at 20 mg/kg, po by OGTT method. The format is functional, organism-based. Put shortly:
(§2)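 Male ICR mice, 10 weeks old, fasted 12 h and randomised into groups (n = 6). Single oral dose in 0.5% carboxymethyl cellulose (10 mL/kg) at 20, 50 or 80 mg/kg. Oral glucose load (3 g/kg, 30% solution) given 30 min later. Tail blood sampled at −30, 0, 15, 30, 45, 60 and 120 min; mean ± SEM, two-tailed Student's t-test against vehicle.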

Series [6] concerns Mus musculus. In words: Hypoglycemic activity in normal ICR mouse assessed as reduction in blood glucose level at 20 to 80 mg/kg, po by OGTT method. The class given is functional, organism-based. Put shortly: as §2
Series [7] deals with Mus musculus. In words: Hypoglycemic activity in STZ-induced type-2 diabetic C57BL/6 mouse assessed as reduction in blood glucose level at 50 mg/kg, po by OGTT method. The format is functional, organism-based. Put shortly: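 Male C57BL/6 mice fed 45%-fat diet for 4 weeks, given STZ ip at 80 mg/kg, then fed high-fat diet for 4 more weeks. Mice with fasting glucose ≥11.1 mmol/L were used. After a 12 h fast (n = 6/group, with a normal-mouse control group), 50 mg/kg was given orally in 0.5% CMC, then 2 g/kg glucose orally 30 min later. Glucose read by test strip from −30 to 120 min; Student's t-test.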

Calls of active or inactive are those of the source. The calls are words filed in the database; no cut-off is given here.

T1 sequence (O14842 whole entry): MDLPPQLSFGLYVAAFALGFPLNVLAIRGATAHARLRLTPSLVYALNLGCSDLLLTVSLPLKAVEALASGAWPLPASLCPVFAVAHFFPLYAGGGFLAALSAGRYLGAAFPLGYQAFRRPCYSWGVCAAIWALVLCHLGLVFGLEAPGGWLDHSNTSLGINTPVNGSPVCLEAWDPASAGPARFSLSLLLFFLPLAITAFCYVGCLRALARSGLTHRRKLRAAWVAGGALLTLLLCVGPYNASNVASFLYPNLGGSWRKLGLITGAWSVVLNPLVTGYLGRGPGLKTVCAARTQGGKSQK

As for `O=C(O)COc1ccc(NC(=O)COc2ccccc2)cc1F`, the Activity in series [1] was 58.7%; in series [2], 29.8%. In series [3], this compound registered a logD of -1.25.
In the case of `CC(C)(C)c1ccc(OCC(=O)Nc2ccc(OCC(=O)O)c(F)c2)cc1`, in series [2], the Activity amounted to 7.65%.
Same read-out and setting: in the case of `O=C(O)COc1ccc(NC(=O)COc2ccc(OC(F)(F)F)cc2)cc1F` it was 6.45%; in that of `Cc1cc(C)cc(OC(C)C(=O)Nc2ccc(OCC(=O)O)c(F)c2)c1` (stereo unspecified), 25.7%.
`O=C(O)COc1ccc(NC(=O)C(=O)Nc2ccccc2Cl)cc1F`: the results for the Activity in series [1] and in series [2] were 27.9% and 10.2%, respectively.
Regarding `CCOc1ccccc1OC(C)C(=O)Nc1ccc(OCC(=O)O)c(F)c1` (stereo unspecified), the Activity in series [2] is 8.79%.
In the case of `Cc1ccccc1OCC(=O)Nc1ccc(OCC(=O)O)c(F)c1`, the Activity in series [2] came to 20.8%.
Regarding `O=C(O)COc1ccc(NC(=O)C(=O)Nc2ccccc2)cc1F`, the Activity in series [1] is 26.5%; in series [2] it was 9.78%.
Regarding `O=C(O)COc1ccc(NC(=O)Nc2ccccc2)cc1F`, the Activity in series [1] was 23.7%; in series [2], 8.47%.
Take `CC(Oc1ccccc1F)C(=O)Nc1ccc(OCC(=O)O)c(F)c1` (stereo unspecified): the EC50 in series [4] amounted to 136 nM. In addition, in series [2], the Activity amounted to 35.1%. Besides, the logD in series [3] is 0.07.
The matching figures for `Cc1ccc(OC(C)C(=O)Nc2ccc(OCC(=O)O)c(F)c2)cc1C` (stereo unspecified): 133 nM, 36.8% and 0.33.
On to `COc1ccccc1NC(=O)C(=O)Nc1ccc(OCC(=O)O)c(F)c1`, for which the Activity in series [1] was 19.9%; in series [2] it was 6.78%.
`O=C(O)COc1ccc(NC(=O)C(=O)Nc2cccc(Cl)c2)cc1F`: the Activity came out at 33.7% in series [1] and 13.3% in series [2].
As to `CC(Oc1cccc(C(C)(C)C)c1)C(=O)Nc1ccc(OCC(=O)O)c(F)c1` (stereo unspecified), in series [4], the EC50 was determined as 140 nM. In addition, the Activity in series [2] turned out to be 32.8%. Moreover, the logD in series [3] was 0.63.
Regarding `Cc1ccc(OCC(=O)Nc2ccc(OCC(=O)O)c(F)c2)cc1`, in series [4], the EC50 was determined as 148 nM. In addition, in series [2], the Activity was 31.2%.
For the compound `Cc1ccc(C)c(OC(C)C(=O)Nc2ccc(OCC(=O)O)c(F)c2)c1` (stereo unspecified), in series [2], the Activity was determined as 18.6%.
As for `Cc1ccc(NC(=O)C(=O)Nc2ccc(OCC(=O)O)c(F)c2)cc1`, the Activity in series [1] was found to be 29.9%; in series [2], 11.3%.
With `CC(C)c1cccc(OCC(=O)Nc2ccc(OCC(=O)O)c(F)c2)c1`, the EC50 in series [4] amounted to 116 nM. Moreover, the Activity in series [2] stood at 43.3%. In series [3], this compound showed a logD of 0.15.
In the case of `O=C(O)COc1ccc(NC(=O)C2(C(=O)Nc3ccccc3)CC2)cc1F`, the Activity in series [1] came out at 34.2%; in series [2] it was 13.6%.
Turning to `COc1ccc(OCC(=O)Nc2ccc(OCC(=O)O)c(F)c2)cc1`, the Activity in series [2] was found to be 5.73%.
On to `Cc1cc(OCCCS(C)(=O)=O)cc(C)c1-c1cccc(COc2ccc3c(c2)OC[C@H]3CC(=O)O)c1`, for which the inhibition result in the series on Mus musculus [5] is “Active”. Besides, in series [3], the logD came out at 2.43.
Consider `CC(C)(C)c1cccc(OCC(=O)Nc2ccc(OCC(=O)O)c(F)c2)c1`, for which the EC50 in series [4] worked out at 122 nM. In addition, the Activity in series [2] worked out at 40.2%. In addition, the logD in series [3] is 0.35.
In the case of `CCOc1ccc(OC(C)C(=O)Nc2ccc(OCC(=O)O)c(F)c2)cc1` (stereo unspecified), the Activity in series [2] worked out at 3.56%.
Take `O=C(O)COc1ccc(NC(=O)c2ccccc2)cc1F`: the Activity in series [1] was 12.8%; in series [2], 3.56%.
With `O=C(O)COc1ccc(NC(=O)COc2cccc(C(F)(F)F)c2)cc1F`, the Activity in series [2] worked out at 11.3%.
Regarding `Cc1cccc(OCC(=O)Nc2ccc(OCC(=O)O)c(F)c2)c1`, the EC50 in series [4] was determined as 108 nM. For the same compound, the inhibition entry with Mus musculus [6] was “Dose-dependent effect”. For the same compound, the inhibition result in the series on Mus musculus [7] is “Active”. The Activity in series [2] amounted to 45.4%. The compound further displayed a logD in series [3] of -0.99.
Take `CC(Oc1ccccc1)C(=O)Nc1ccc(OCC(=O)O)c(F)c1` (stereo unspecified): the EC50 in series [4] was 135 nM. Moreover, the Activity in series [2] stood at 35.7%. In series [3], the logD was -0.18.
On to `CC(C)(Oc1ccccc1)C(=O)Nc1ccc(OCC(=O)O)c(F)c1`, for which, in series [2], the Activity turned out to be 3.56%.
Consider `Cc1ccc(C(C)C)cc1OCC(=O)Nc1ccc(OCC(=O)O)c(F)c1`, for which the Activity in series [2] came out at 14.6%. The compound also had a logD in series [3] of 0.47.
For `Cc1cc(OCCCS(C)(=O)=O)cc(C)c1-c1cccc(COc2ccc(OCC(=O)O)c(F)c2)c1`, the Activity was found to be 67.3% in series [1] and 54.9% in series [2]. In series [3], this compound registered a logD of 2.31.
In the case of `Cc1ccc(C(C)C)cc1OC(C)C(=O)Nc1ccc(OCC(=O)O)c(F)c1` (stereo unspecified), in series [2], the Activity was 19.4%.
Still for that read-out and setting: the same measure for `CCc1ccc(OCC(=O)Nc2ccc(OCC(=O)O)c(F)c2)cc1`: 14.6%; for `CC(Oc1cccc(C(F)(F)F)c1)C(=O)Nc1ccc(OCC(=O)O)c(F)c1` (stereo unspecified): 12.7%.
As for `O=C(O)COc1ccc(NC(=O)Cc2ccccc2)cc1F`, the values for the Activity in series [1] and in series [2] were 39.6% and 19.9%, respectively.
In the case of `COc1cccc(OCC(=O)Nc2ccc(OCC(=O)O)c(F)c2)c1`, the EC50 in series [4] came to 148 nM. Also, the Activity in series [2] is 31.7%.
On to `Cc1cccc(NC(=O)C(=O)Nc2ccc(OCC(=O)O)c(F)c2)c1`, for which the results for the Activity in series [1] and in series [2] were 36.3% and 17.6%, respectively.
As for `CC(C)c1ccc(OCC(=O)Nc2ccc(OCC(=O)O)c(F)c2)cc1`, the Activity in series [2] was found to be 11.8%.
